In the library only some 12% were active in any assay of this set; here they are far more common.
Dynein cargo inh = inhibitors of GR-EGFP nuclear translocation, primary screen, dynein cargo transport inhibitor project, imaging, high-content, 3617.4 mouse cells; test concentration mostly 20 µM; stimulated with dexamethasone, 1 µM; hits give low values; z-score, hits read low; 220,000 compounds, 0.47% hits; AID 1381, 2008;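 active = plate z-score of nuclear minus cytoplasmic receptor signal below a set negative limit, without overly bright fluorescence or cell loss, cut at about -3.5 in these data, passing the limit was not always enough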;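 note: z-score of nuclear minus cytoplasmic ring GR-EGFP intensity difference per well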
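Also added: dexamethasone, 1.0 µM final. Medium: tet-free, stripped-serum medium. Detection: fixed, Hoechst-stained cells imaged at 10x for EGFP. Read-out: nuclear-to-cytoplasmic GR-EGFP distribution per well. Times: induction 48 h, compound 1 h, agonist 30 min.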
MT stabilize HCS = microtubule stabilizers in HeLa cells, primary screen, imaging, high-content imaging; HeLa tubulin immunostaining HCS, 24 h; share of cells brighter than vehicle mean+2SD; 200,000 compounds, 0.83% hits; % tubulin-high responders, % at 10 µM;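 active = plate Z-score above 3 for both tubulin-high and condensed-nucleus cell shares, with cell loss under 80%, at 10 µM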;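 note: anti alpha tubulin signal scored within the nucleus-defined area of each cell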
bCat nuc transl = modulators of beta-catenin nuclear translocation, primary screen, imaging, HeLa cells, immunofluorescence, high-content | nuclear translocation activity, % at 5 µM | 190,000 compounds, 0.3% hits;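 active = nuclear translocation activity above 50% at 5 µM, with a well cell count of 50 or more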;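 note: per-cell ratio of nuclear to cytoplasmic median beta-catenin stain intensity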
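Read-out: Nuclear/cytoplasmic beta-catenin signal ratio, % activation | Assay system: Human HeLa cell line | Times: 24 h compound exposure at 37°C, 5% CO2 | Signal: Fluorescence imaging of beta-catenin antibody stain plus DAPI | Dosing: 5 µM primary, 0.02–20 µM confirmation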
CHOP inhibitor = inhibitors of CHOP promoter induction, primary screen, cell-based, unfolded protein response, luciferase reporter; 220,000 compounds, 3.8% hits; CHO-K1 CHOP-promoter luciferase, tunicamycin-induced, 15-18 h; inhibition, % at 10 µM;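 active = compounds that reduced the stress-induced luciferase reporter signal by more than about 70% of percent inhibition, limit read from the data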
Lmaj promast = Leishmania major promastigote growth inhibition, primary screen | inhibition, % at 10 µM | Leishmania major promastigotes, resazurin fluorescence viability | AID 1063, 2008 | 200,000 compounds, 9% hits; in the data active = inhibition above about 50%;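 note: promastigotes grown with compound for 44 hours at 28 °C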
Autophagy HCS = autophagy modulators in MEF cells, primary screen, imaging, high-content, MEF GFP-LC3. calls only at 10 µM (by protocol). 190,000 compounds, 0.98% hits. MEF GFP-LC3 puncta imaging; test concentration mostly 10 µM;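 active = percentage of spot-positive cells more than 3 SD above its plate mean, without a fluorescence outlier flag or 80% toxicity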
A number is an active result; n = inactive; x = no result given; + = active, no number.

SMILES	Dynein cargo inh	MT stabilize HCS	bCat nuc transl	CHOP inhibitor	Lmaj promast	Autophagy HCS
Cc1[nH]nc2c1/C(=N\O)CCC2	n	n	n	n	n	n
N#CC1=C(N)Oc2cc(N)ccc2C1C1CCCCC1 (stereo not given)	n	46.2	x	x	n	n
CSc1cccc(NC(=S)N2CCC(N(C)C3CCCCC3)CC2)c1	n	n	n	n	88	n
Cc1ccc2c(c1)NC(=O)C(CC(=O)NCCCN1CCN(c3cc(C)ccc3C)CC1)O2 (stereo not given)	n	n	x	n	n	+
CCc1cc2c(=O)c(-c3cnn(-c4ccccc4)c3)c(C)oc2cc1OCC(=O)Nc1cccc(C)c1	n	n	n	94	66	n
NS(=O)(=O)c1ccc(CCNC(=O)COC(=O)CC(c2ccccc2)c2ccccc2)cc1	n	n	n	n	n	n
Nc1cc2nn(-c3ccccc3)nc2cc1Cl	n	n	n	n	n	n
CCN1CCN(CCNC(=O)c2ccc(/C=C3/Sc4ccccc4N(Cc4ccccc4C)C3=O)cc2)CC1	n	n	n	n	100	n
Cc1cccc(-c2noc(CN(C(=O)c3ccc4c(c3)OCO4)C(C)C)n2)c1	n	n	x	n	n	n
Fc1ccccc1N1CCN(C(c2cccs2)c2nnnn2CCc2ccccc2)CC1 (stereo not given)	n	n	n	n	n	n
COc1ccc(-c2cc3ccccc3[nH]2)cc1	n	x	n	n	x	x
Cc1noc(C)c1C(=O)Nc1sc2c(c1C(N)=O)CCCCC2	n	n	x	91.3	n	n
Fc1cccc(CN2CCN3CCCC3C2C2CCCCC2)c1 (stereo not given)	n	n	n	n	89	n
CCOC(=O)c1sc(NC(=O)c2cc3n(n2)C(C(F)(F)F)CC(c2ccccc2)N3)c(C(=O)OCC)c1C (stereo not given)	n	n	n	n	n	n
O=[N+]([O-])c1cccc(-c2ccc(/C=N/NC(=S)Nc3ccccc3)o2)c1	n	n	n	n	59.4	+
Cc1nc(SC(C(N)=O)c2ccccc2)c(C#N)c(C)c1C (stereo not given)	n	x	n	n	x	x
CCc1ccc(NC(=S)N2CCCCCCC2)cc1	n	n	n	n	56	n
CC(C)CC(=O)NC1(C(F)(F)F)C(=O)N(Cc2ccccc2)C2=C1C(=O)CC(C)(C)C2 (stereo not given)	n	n	n	n	n	n
O=C(CCC(=O)OCCCC(F)(F)C(F)(F)F)Nc1ccc(Cl)cc1Cl	n	n	x	80	n	n
COc1ccc(-c2cc(C(F)(F)F)n3ncc(C(=O)Nc4c(C)n(C)n(-c5ccccc5)c4=O)c3n2)cc1	n	n	n	n	n	n
Cc1cccc(C)c1OCC(O)CN(Cc1ccccc1O)C1CCCCC1 (stereo not given)	n	n	n	85	94	n
Cc1c(C(=O)NCc2ccccc2)oc2ccc(S(=O)(=O)N3CCC4(CC3)OCCO4)cc12	n	n	n	n	n	n
CSC(=S)N/N=C(\C)c1ccc(Br)cc1	n	n	n	n	n	n
Cc1ccc(-n2[nH]c(C)c(C=Nc3ccc(S(=O)(=O)N4CCOCC4)cc3)c2=O)c(C)c1	n	n	n	n	51.9	n
Cc1c(NC(=O)COC(=O)c2ccc(S(=O)(=O)N3CCOCC3)cc2)c(=O)n(-c2ccccc2)n1C	n	n	n	n	n	n
SMILES	Dynein cargo inh	MT stabilize HCS	bCat nuc transl	CHOP inhibitor	Lmaj promast	Autophagy HCS
CCOC(=O)c1c(C)[nH]c(C(=O)OCC(=O)Nc2cc(Cl)ccc2OC)c1C	n	n	n	78	n	n
COC(=O)c1ccc(CN2CCN(Cc3ccccc3)C(CCO)C2)cc1 (stereo not given)	n	n	n	n	n	n
CCN(CC)S(=O)(=O)c1ccc(NC=C(C#N)C#N)cc1	n	x	n	n	x	x
CCC(=O)Nc1ccc(N2CCCCC2)cc1	n	n	n	n	n	n
O=C(NC1CCSC1=O)c1cccc(C(=O)NC2CCSC2=O)c1 (stereo not given)	n	n	n	n	n	n
CCN(CC)C1=CC(=[N+]2CCCC2)CC(C)(C)C1	n	n	n	n	100	n
CC(=O)c1sc(N/N=C\c2cccc(Br)c2)nc1C	n	n	n	81	n	n
Cc1ccc2c(c1)nnn2C1CCN(S(=O)(=O)c2ccc(C(=O)N3CC(C)CC(C)C3)cc2)CC1 (stereo not given)	n	20	n	n	n	n
CCOC(=O)C1CCCN(C(=O)c2csc(-c3ccc4c(c3)CCO4)n2)C1 (stereo not given)	n	x	n	n	x	x
COC(=O)c1c(CCl)noc1C(=O)NCC1CCCO1 (stereo not given)	n	n	n	n	100	n
O=C(CSc1nc2ccccc2s1)N1CCCCC1	n	n	n	n	n	n
CC1(C(=O)OCc2cc(=O)n3cc(Br)ccc3n2)CC1(Cl)Cl (stereo not given)	n	n	n	n	n	n
O=C(Nc1cccc(-c2cn3cccnc3n2)c1)c1cccs1	n	n	n	n	98	n
O=[N+]([O-])c1cc(S(=O)(=O)Nc2cccc(Cl)c2)ccc1N/N=C/c1ccc(N2CCOCC2)cc1	n	x	n	n	x	x
COc1ccc(C(=O)C(CO)Oc2ccccc2OC)cc1OC (stereo not given)	n	n	n	n	n	n
Cc1nc2ccccc2n1CC(=O)OCC(=O)NC1CC1	n	n	n	n	n	+
COC(=O)C1(NC(=O)NC2CCCCC2)CCCCC1	n	x	n	n	x	x
FC(F)(F)Oc1ccc(Nc2nc3ccccc3o2)cc1	n	n	n	91	n	n
Cc1onc(-c2ccccc2)c1C(=O)Nc1sc2c(c1C#N)CCC(C)C2 (stereo not given)	n	27	n	n	n	n
O=C(NCC(c1cccnc1)N1CCN(c2ccccc2)CC1)OCc1ccccc1 (stereo not given)	n	n	n	n	95.7	n
O=C(c1cccc(C(F)(F)F)c1)C1CCCN(Cc2cccn2-c2ncccn2)C1 (stereo not given)	n	n	n	n	n	n
COCCC(=O)N1CCc2c([nH]c3ccccc23)C1C(C)(C)C (stereo not given)	n	n	n	n	n	n
CCC(=O)NC(Nc1c(C)n(C)n(-c2ccccc2)c1=O)C(Cl)(Cl)Cl (stereo not given)	n	n	n	n	n	n
Cc1ccc(NC(=S)N2CCN(C3CCCCC3)CC2)cc1	n	n	n	n	84	n
CCOC(=O)CSCC(=O)Nc1c(C(=O)C2CC2)oc2ccccc12	n	n	n	n	n	n
CCOC(=O)c1sc(Nc2nc(OC)cc(OC)n2)nc1C	n	n	n	n	53.9	n
CC(C)Cn1c(O)c(/C=C2\C=NN=C2c2ccccc2)sc1=S	n	n	n	71.0	n	n
O=C(NNC(=O)c1ccccn1)c1cccc([N+](=O)[O-])c1	n	n	n	n	57.6	n
CC1CCCCN1CC(=O)Nc1ccc(Oc2ccccc2)cc1 (stereo not given)	n	n	x	n	96	n

Assay outcomes from PubChem BioAssay.
